Assay results as given in ChEMBL document CHEMBL2040816, “Design, synthesis, and structure-activity relationship studies of novel millepachine derivatives as potent antiproliferative agents” (Eur J Med Chem, 2012).

Tests used:
Format in all cases: functional, cell-based
HepG2 = assay: Antiproliferative activity against human HepG2 cells after 24 hrs by MTT assay; details: HepG2, 24 h
Outline: (§1)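 MTT assay. 1 × 10⁴ cells per well were plated and incubated 24 h before dye was added (20 µL of 5 mg/mL MTT in PBS per well), then incubated until a purple precipitate formed. Precipitate dissolved in 150 µL DMSO after medium removal, then absorbance read.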

HT-29 = assay: Antiproliferative activity against human HT-29 cells after 24 hrs by MTT assay; details: HT-29, 24 h; outline: as §1
SK-OV-3 = assay: Antiproliferative activity against human SKOV3 cells after 24 hrs by MTT assay; details: SK-OV-3, 24 h; outline: as §1
HCT-116 = assay: Antiproliferative activity against human HCT116 cells after 24 hrs by MTT assay; details: HCT-116, 24 h; outline: as §1
SW-620 = assay: Antiproliferative activity against human SW620 cells after 24 hrs by MTT assay; details: SW-620, 24 h; outline: as §1
K562 = assay: Antiproliferative activity against human K562 cells after 24 hrs by MTT assay; details: K562, 24 h; outline: as §1

SMILES	IC50 (HepG2)	IC50 (HT-29)	IC50 (SK-OV-3)	IC50 (HCT-116)	IC50 (SW-620)	IC50 (K562)
COc1ccc(/C=C/C(=O)c2ccc(OC)c3c2OC(C)(C)C=C3)c(F)c1	7.56 µM	> 10 µM	4.88 µM	> 10 µM	6.57 µM	> 10 µM
COc1cc(/C=C/C(=O)c2ccc(OC)c3c2OC(C)(C)C=C3)cc(OC)c1O	> 10 µM	> 10 µM	> 10 µM	> 10 µM	> 10 µM	> 10 µM
COc1ccc(C(=O)/C=C/c2cccc(Cl)c2)c2c1C=CC(C)(C)O2	> 10 µM	> 10 µM	> 10 µM	> 10 µM	> 10 µM	> 10 µM
COc1ccc(C(=O)/C=C/c2cccs2)c2c1C=CC(C)(C)O2	> 10 µM	> 10 µM	> 10 µM	> 10 µM	> 10 µM	> 10 µM
COc1ccc(C(=O)/C=C/c2cccc([N+](=O)[O-])c2)c2c1C=CC(C)(C)O2	2.83 µM	4.26 µM	9.72 µM	8.05 µM	4.09 µM	5.87 µM
COc1ccc(C(=O)/C=C/c2cccc(C(F)(F)F)c2)c2c1C=CC(C)(C)O2	> 10 µM	9.05 µM	9.33 µM	9.71 µM	7.87 µM	7.85 µM
COc1ccccc1/C=C/C(=O)c1ccc(OC)c2c1OC(C)(C)C=C2	> 10 µM	> 10 µM	> 10 µM	> 10 µM	> 10 µM	> 10 µM
COc1ccc(C(=O)/C=C/c2ccc3ccccc3n2)c2c1C=CC(C)(C)O2	4.28 µM	3.79 µM	2.35 µM	4.53 µM	2.25 µM	3.02 µM
COc1ccc(C(=O)/C=C/c2ccc([N+](=O)[O-])cc2)c2c1C=CC(C)(C)O2	2.61 µM	3.73 µM	3.42 µM	8.88 µM	3.52 µM	7.77 µM
COc1ccc(C(=O)/C=C/c2ccc(-c3ccccc3)cc2)c2c1C=CC(C)(C)O2	> 10 µM	> 10 µM	> 10 µM	> 10 µM	> 10 µM	> 10 µM
COc1ccc(C(=O)/C=C/c2ccccc2Cl)c2c1C=CC(C)(C)O2	> 10 µM	> 10 µM	> 10 µM	> 10 µM	> 10 µM	> 10 µM
COc1ccc(C(=O)/C=C/c2cc(Cl)ccc2O)c2c1C=CC(C)(C)O2	6.64 µM	4.97 µM	6.27 µM	5.24 µM	4.23 µM	5.51 µM
COc1ccc(C(=O)/C=C/c2cccc3ccccc23)c2c1C=CC(C)(C)O2	> 10 µM	> 10 µM	> 10 µM	> 10 µM	> 10 µM	> 10 µM
COc1ccc(C(=O)/C=C/c2ccc(Cl)cc2)c2c1C=CC(C)(C)O2	> 10 µM	> 10 µM	> 10 µM	> 10 µM	> 10 µM	> 10 µM
COc1ccc(C(=O)/C=C/c2ccc(O)c(Br)c2)c2c1C=CC(C)(C)O2	> 10 µM	> 10 µM	> 10 µM	> 10 µM	> 10 µM	> 10 µM
COc1ccc(C(=O)/C=C/c2ccc(N(c3ccccc3)c3ccccc3)cc2)c2c1C=CC(C)(C)O2	> 10 µM	> 10 µM	> 10 µM	> 10 µM	> 10 µM	> 10 µM
COc1cc(OC)c(OC)cc1/C=C/C(=O)c1ccc(OC)c2c1OC(C)(C)C=C2	> 10 µM	> 10 µM	> 10 µM	> 10 µM	> 10 µM	> 10 µM
COc1ccc(C(=O)/C=C/c2ccc(OC)c(OC)c2OC)c2c1C=CC(C)(C)O2	> 10 µM	> 10 µM	> 10 µM	> 10 µM	> 10 µM	> 10 µM
COc1ccc(C(=O)/C=C/c2ccc(-n3ccnc3)cc2)c2c1C=CC(C)(C)O2	> 10 µM	> 6.6 µM	7.2 µM	> 10 µM	> 10 µM	> 10 µM

SMILES	IC50 (HepG2)	IC50 (HT-29)	IC50 (SK-OV-3)	IC50 (HCT-116)	IC50 (SW-620)	IC50 (K562)
COc1ccc(C(=O)/C=C/c2ccc(O)cc2)c2c1C=CC(C)(C)O2	> 10 µM	> 10 µM	> 10 µM	> 10 µM	> 10 µM	> 10 µM
COc1cccc(/C=C/C(=O)c2ccc(OC)c3c2OC(C)(C)C=C3)c1	> 10 µM	> 10 µM	9.36 µM	> 10 µM	> 10 µM	> 10 µM
COc1ccc(C(=O)/C=C/c2ccc(F)cc2)c2c1C=CC(C)(C)O2	> 10 µM	> 10 µM	> 10 µM	> 10 µM	> 10 µM	> 10 µM
COc1ccc(C(=O)/C=C/c2cccc(F)c2)c2c1C=CC(C)(C)O2	> 10 µM	> 10 µM	> 10 µM	> 10 µM	> 10 µM	> 10 µM
COc1ccc(C(=O)/C=C/c2ccc3ccccc3c2)c2c1C=CC(C)(C)O2	0.21 µM	4.48 µM	7.65 µM	5.82 µM	2.14 µM	3.67 µM
COc1ccc(C(=O)/C=C/c2cc(OC)c(OC)c(OC)c2)c2c1C=CC(C)(C)O2	> 10 µM	> 10 µM	9.7 µM	7.65 µM	9.15 µM	> 10 µM
COc1ccc(C(=O)/C=C/c2ccc(N(C)C)cc2)c2c1C=CC(C)(C)O2	0.73 µM	1.87 µM	2.75 µM	1.92 µM	0.57 µM	3.5 µM
COc1ccc(C(=O)/C=C/c2cccc(O)c2)c2c1C=CC(C)(C)O2	> 10 µM	> 10 µM	> 10 µM	> 10 µM	> 10 µM	> 10 µM
COc1ccc(C(=O)/C=C/c2ccco2)c2c1C=CC(C)(C)O2	> 10 µM	> 10 µM	> 10 µM	> 10 µM	> 10 µM	> 10 µM
CCOc1cc(/C=C/C(=O)c2ccc(OC)c3c2OC(C)(C)C=C3)ccc1O	> 10 µM	> 10 µM	> 10 µM	> 10 µM	> 10 µM	> 10 µM
COc1ccc(C(=O)/C=C/c2ccsc2)c2c1C=CC(C)(C)O2	> 10 µM	> 10 µM	> 10 µM	> 10 µM	> 10 µM	> 10 µM
COc1ccc(C(=O)/C=C/c2ccccc2)c2c1C=CC(C)(C)O2	> 10 µM	> 10 µM	> 10 µM	> 10 µM	> 10 µM	> 10 µM
COc1ccc(C(=O)/C=C/c2ccc(C(F)(F)F)cc2)c2c1C=CC(C)(C)O2	> 10 µM	> 10 µM	> 10 µM	> 10 µM	> 10 µM	> 10 µM
COc1ccc(C(=O)/C=C/c2ccc(Cl)c(Cl)c2)c2c1C=CC(C)(C)O2	> 10 µM	7.58 µM	9.94 µM	9.44 µM	7.7 µM	9.03 µM
COc1ccc(C(=O)/C=C/c2ccc(Br)cc2)c2c1C=CC(C)(C)O2	> 10 µM	> 10 µM	> 10 µM	> 10 µM	> 10 µM	> 10 µM
COc1ccc(/C=C/C(=O)c2ccc(OC)c3c2OC(C)(C)C=C3)cn1	> 10 µM	> 10 µM	> 10 µM	> 10 µM	> 10 µM	> 10 µM
COc1ccc(C(=O)/C=C/c2ccccn2)c2c1C=CC(C)(C)O2	5.76 µM	2.12 µM	8.39 µM	6.63 µM	5 µM	5.4 µM
COc1ccc(C(=O)/C=C/c2ccc(N3CCCC3)cc2)c2c1C=CC(C)(C)O2	4.74 µM	8.36 µM	7.37 µM	8.59 µM	7.15 µM	6.18 µM
